Experimental data reported in paper PMC6683736 (The Journal of Cell Biology, 2019).

How the values were obtained:
SGEF = test: Yeast two-hybrid screen with full-length human SGEF as bait; assay type: binding; conditions: mouse kidney cDNA library
MDCK cells [1] = test: Apical cell area and axial ratio; assay type: cell-based, canine; conditions: major/minor axis aspect ratio
Procedure, shortened: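 Apical cell area and axial ratio were measured in control, SGEF-knockdown and WT-rescue MDCK monolayers from two fields in each of two independent experiments (n = 100 cells for area, n = 150 for axial ratio). Plots show min-to-max spread.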

Dlg1 = test: Coimmunoprecipitation of SGEF constructs with GFP-Dlg1, HEK293FT lysates; assay type: binding, Mouse; conditions: GFP-trap nanobodies, WB
Procedure, shortened: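 HEK293FT cells were co-transfected by calcium phosphate; medium was changed at 24 h and cells harvested at 48 h. Lysis was in Tris-HCl pH 7.4, MgCl2, 150 mM NaCl, 1% Triton X-100 and protease inhibitors. Equal protein was incubated with GFP-Trap beads for 1 h at 4°C, washed four times, then immunoblotted with anti-GFP and anti-myc (or anti-His).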

MDCK cells [2] = test: Zigzag index of tight junctions; assay type: cell-based, canine; conditions: average; 1 = straight line; CTRL 1.24
RhoG = RhoG activity pulldown; assay type: cell-based, canine; conditions: normalized to total RhoG, three independent experiments
Procedure, shortened: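 Active RhoG was pulled down with GST–ELMO from total lysates of control, SGEF-knockdown and rescue MDCK cells, then immunoblotted with anti-RhoG. Active levels were normalised to total RhoG; mean ± SEM of three independent experiments.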

Xenopus embryos = test: Junctional localization in gastrula-stage embryos; assay type: in vivo, Xenopus laevis; conditions: live confocal, mNeon-tagged
Procedure, shortened: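 Embryos were microinjected in the animal hemisphere with mRNAs, either at the two-cell stage (each cell twice) or at the four-cell stage (once). They were raised to gastrula stage (10.5–12) and live-imaged by confocal. mNeon-tagged protein was coexpressed with BFP-ZO-1 (tight junction marker) and PLEKHA7-mCherry (adherens junction marker), and the junctional-to-cytosolic intensity ratio was quantified.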

MDCK cells [3] = test: Height of MDCK monolayer, confocal XZ; assay type: cell-based, canine; conditions: average, n = 50 cells, three independent experiments; Fig. 5 I
Procedure, shortened: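 Confocal XZ sections of confluent control, SGEF-knockdown and rescue MDCK monolayers were acquired on a Leica SP8. Cells were stained for E-cadherin, β-catenin and nuclei, or for F-actin and Hoechst, and monolayer height was measured.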

MDCK cells [4] = test: 3D cyst lumen formation in matrigel; assay type: cell-based, canine
MDCK cells [5] = test: Actomyosin organization by IF; assay type: cell-based, canine; conditions: IF, HyVolution
[6] = system: Scribble/SGEF/Dlg1 ternary complex; test: Coprecipitation of Scribble with GFP-Dlg1; assay type: binding; conditions: HA-Scribble and GFP-Dlg1 coexpressed, IP anti-GFP, HEK293
MDCK cells [7] = test: Protein levels and junctional localization by WB and IF; assay type: cell-based, canine
Procedure, shortened: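 Total lysates of confluent control, SGEF-knockdown and WT-rescue MDCK cells were immunoblotted, with tubulin as loading control. For immunofluorescence, cells were fixed in 3.7% paraformaldehyde, permeabilised with 0.1% Triton X-100 and imaged by confocal. Afadin enrichment was scored as the tricellular/bicellular junction intensity ratio (≥200 junctions, at least three fields, two experiments; Mann–Whitney U test).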

Scribble = test: Coimmunoprecipitation of SGEF constructs with GFP-Scribble, HEK293FT lysates; assay type: binding, Human; conditions: GFP-trap nanobodies, WB

| Molecule | potential binding partner for SGEF (SGEF) | axial ratio (MDCK cells [1]) | interaction with Dlg1 (Dlg1) | zigzag index (MDCK cells [2]) | active RhoG level (RhoG) | localization at apical junctional complex (Xenopus embryos) | cell height (MDCK cells [3]) | cysts with a single lumen (MDCK cells [4]; Fig. 10 D, red and dark green bars, CTRL 65%) | cysts with an open lumen (MDCK cells [4]; Fig. 10 D, red and orange bars, CTRL 100%) | E-cadherin expression in cysts (MDCK cells [4]; IF, 3D cysts) | cysts with multiple open lumens (MDCK cells [4]; matrigel, 4 d) | actomyosin organization at apical junction (MDCK cells [5]) | formation of Scribble/SGEF/Dlg1 ternary complex [6] | β-catenin and p120-catenin localization at cell–cell junctions (MDCK cells [7]; IF) | localization of Scribble and Dlg1 (MDCK cells [7]; IF, rescue of SGEF KD) | cadherin-6 levels (MDCK cells [7]; WB) | E-cadherin level and localization (MDCK cells [7]; WB and IF) | afadin expression levels and localization at AJs (MDCK cells [7]; WB and IF) | interaction with Scribble (Scribble) |
| --- | --- | --- | --- | --- | --- | --- | --- | --- | --- | --- | --- | --- | --- | --- | --- | --- | --- | --- | --- |
| Scribble: Scribble polarity protein, 1–1,630 | potential binding partner for SGEF | – | – | – | – | – | – | – | – | – | – | – | – | – | – | – | – | – | – |
| SGEF WT: full-length SGEF 1–871, RhoG-specific GEF, myc- or mNeon-tagged (protein, left off: myc, end not stated, kept) MDGESEVDFSSNSITPLWRRRSIPQPHQVLGRSKPRPQSYQSPNGLLITDFPVEDGGTLLAAQIPAQVPTASDSRTVHRSPLLLGAQRRAVANGGTASPEYRAASPRLRRPKSPKLPKAVPGGSPKSPANGAVTLPAPPPPPVLRPPRTPNAPAPCTPEEDLTGLTASPVPSPTANGLAANNDSPGSGSQSGRKAKDPERGLFPGPQKSSSEQKLPLQRLPSQENELLENPSVVLSTNSPAALKVGKQQIIPKSLASEIKISKSNNQNVEPHKRLLKVRSMVEGLGGPLGHAGEESEVDNDVDSPGSLRRGLRSTSYRRAVVSGFDFDSPTSSKKKNRMSQPVLKVVMEDKEKFSSLGRIKKKMLKGQGTFDGEENAVLYQNYKEKALDIDSDEESEPKEQKSDEKIVIHHKPLRSTWSQLSAVKRKGLSQTVSQEERKRQEAIFEVISSEHSYLLSLEILIRMFKNSKELSDTMTKTERHHLFSNITDVCEASKKFFIELEARHQNNIFIDDISDIVEKHTASTFDPYVKYCTNEVYQQRTLQKLLATNPSFKEVLSRIESHEDCRNLPMISFLILPMQRVTRLPLLMDTICQKTPKDSPKYEVCKRALKEVSKLVRLCNEGARKMERTEMMYTINSQLEFKIKPFPLVSSSRWLVKRGELTAYVEDTVLFSRRTSKQQVYFFLFNDVLIITKKKSEESYNVNDYSLRDQLLVESCDNEELNSSPGKNSSTMLYSRQSSASHLFTLTVLSNHANEKVEMLLGAETQSERARWITALGHSSGKPPADRTSLTQVEIVRSFTAKQPDELSLQVADVVLIYQRVSDGWYEGERLRDGERGWFPMECAKEITCQATIDKNVERMGRLLGLETNV | – | could be rescued | able to bind efficiently to Dlg1 | 1.16 | returned to normal | localized efficiently to the AJC | 5.61 ± 0.16 µm | 36% | 77% | restored to normal levels | 40% | restored the normal apical and basal actomyosin pattern | Scribble coprecipitated efficiently with Dlg1 | restored to normal | restored the normal localization of both Scribble and Dlg1 | restored to normal levels | restored both the proper expression level and localization of E-cadherin | rescued to normal levels | confirmed the interaction |
